Read-outs that look alike come from different tables or passages of the source.
Key:
Experiment in all cases: MTT assay, cytotoxicity/growth inhibition
[1] = system: HCT-116 (colon carcinoma); type: cell-based; conditions: Homo sapiens; for inhibition at 20 µM: HCT-116, 48 h, read-out: Cytotoxic Activity (% Growth Inhibition); for IC50: HCT-116
Summary of the method: (§1)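 Cells were grown in RPMI (A549, HCT-116, PC-3) or DMEM (MCF-7) with 10% FBS at 37 °C and 5% CO2. Seeding per well was […] and PC-3 8 × 10^4 cells. […] MTT 250 μg/mL, 4 h; DMSO; A570; triplicate; mean ± SE.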

A549 (lung carcinoma) = type: cell-based, human; conditions: Homo sapiens; for inhibition at 20 µM: A549, 48 h; for IC50: A549
Summary of the method: as §1

MCF-7 (breast carcinoma) = type: cell-based; conditions: Homo sapiens; for inhibition at 20 µM: MCF7, 48 h, read-out: Cytotoxic Activity (% Growth Inhibition); for IC50: MCF7
Summary of the method: as §1

[2] = system: PC-3 (prostate carcinoma); type: cell-based; conditions: Homo sapiens; for inhibition at 20 µM: 48 h, read-out: Cytotoxic Activity (% Growth Inhibition)
Summary of the method: as §1

[3] = read-out: Cytotoxic Activity (% Growth Inhibition), A549, 20 μM concentration, MTT, 48 h

SMILES: C[C@]1(CO)C2CC=C(COC(=O)c3cccc(F)c3)[C@@H](/C=C/C3=CCOC3=O)[C@]2(C)CC[C@H]1O (stereo partly drawn) [Compound 9c, ((1S,5R,6R,8aR)-6-Hydroxy-5-(hydroxymethyl)-5,8a-dimethyl-1-((E)-2-(2-oxo-2,5-dihydrofuran-3-yl)vinyl)-1,4,4a,5,6,7,8,8a-octahydronaphthalen-2-yl)methyl 3-Fluorobenzoate]
- inhibition at 20 µM [1]: 14.8 ± 0.17%
- inhibition at 20 µM (A549 (lung carcinoma); [3]): 42.92 ± 0.27%
- inhibition at 20 µM (MCF-7 (breast carcinoma)): 1.54 ± 0.03%
- inhibition at 20 µM [2]: 0%

SMILES: C[C@]1(CO)C2CC=C(COC(=O)c3cccc(Cl)c3)[C@@H](/C=C/C3=CCOC3=O)[C@]2(C)CC[C@H]1O (stereo partly drawn) [Compound 9d, ((1S,5R,6R,8aR)-6-Hydroxy-5-(hydroxymethyl)-5,8a-dimethyl-1-((E)-2-(2-oxo-2,5-dihydrofuran-3-yl)vinyl)-1,4,4a,5,6,7,8,8a-octahydronaphthalen-2-yl)methyl 3-Chlorobenzoate]
- inhibition at 20 µM [1]: 30.21 ± 0.15%
- inhibition at 20 µM (A549 (lung carcinoma); [3]): 49.19 ± 0.2%
- inhibition at 20 µM (MCF-7 (breast carcinoma)): 10.02 ± 0.02%
- inhibition at 20 µM [2]: 0%

SMILES: C[C@]1(CO)C2CC=C(COC(=O)c3cccc(Br)c3)[C@@H](/C=C/C3=CCOC3=O)[C@]2(C)CC[C@H]1O (stereo partly drawn) [Compound 9e, ((1S,5R,6R,8aR)-6-Hydroxy-5-(hydroxymethyl)-5,8a-dimethyl-1-((E)-2-(2-oxo-2,5-dihydrofuran-3-yl)vinyl)-1,4,4a,5,6,7,8,8a-octahydronaphthalen-2-yl)methyl 3-Bromobenzoate]
- inhibition at 20 µM [1]: 14.1 ± 0.24%
- inhibition at 20 µM (A549 (lung carcinoma); [3]): 50.55 ± 0.17%
- inhibition at 20 µM (MCF-7 (breast carcinoma)): 1.93 ± 0.1%
- inhibition at 20 µM [2]: 0%

SMILES: C[C@]1(CO)C2CC=C(COC(=O)c3cccc(I)c3)[C@@H](/C=C/C3=CCOC3=O)[C@]2(C)CC[C@H]1O (stereo partly drawn) [Compound 9f, ((1S,5R,6R,8aR)-6-Hydroxy-5-(hydroxymethyl)-5,8a-dimethyl-1-((E)-2-(2-oxo-2,5-dihydrofuran-3-yl)vinyl)-1,4,4a,5,6,7,8,8a-octahydronaphthalen-2-yl)methyl 3-Iodobenzoate]
- inhibition at 20 µM [1]: 0%
- inhibition at 20 µM (A549 (lung carcinoma); [3]): 58 ± 0.15%
- inhibition at 20 µM (MCF-7 (breast carcinoma)): 21.75 ± 0.06%
- inhibition at 20 µM [2]: 49 ± 1%

SMILES: C[C@]1(CO)C2CC=C(COC(=O)c3ccoc3)[C@@H](/C=C/C3=CCOC3=O)[C@]2(C)CC[C@H]1O (stereo partly drawn) [Compound 9g, ((1S,5R,6R,8aR)-6-Hydroxy-5-(hydroxymethyl)-5,8a-dimethyl-1-((E)-2-(2-oxo-2,5-dihydrofuran-3-yl)vinyl)-1,4,4a,5,6,7,8,8a-octahydronaphthalen-2-yl)methyl Furan-3-carboxylate]
- inhibition at 20 µM [1]: 11.28 ± 0.1%
- inhibition at 20 µM (A549 (lung carcinoma); [3]): 63.58 ± 0.08%
- inhibition at 20 µM (MCF-7 (breast carcinoma)): 0%
- inhibition at 20 µM [2]: 11 ± 0.22%

SMILES: C[C@]1(CO)C2CC=C(COC(=O)c3cccc(C(F)(F)F)c3)[C@@H](/C=C/C3=CCOC3=O)[C@]2(C)CC[C@H]1O (stereo partly drawn) [Compound 9h, ((1S,5R,6R,8aR)-6-Hydroxy-5-(hydroxymethyl)-5,8a-dimethyl-1-((E)-2-(2-oxo-2,5-dihydrofuran-3-yl)vinyl)-1,4,4a,5,6,7,8,8a-octahydronaphthalen-2-yl)methyl 3-(Trifluoromethyl)benzoate]
- inhibition at 20 µM [1]: 3.31 ± 0.13%
- inhibition at 20 µM (A549 (lung carcinoma); [3]): 28.81 ± 0.03%
- inhibition at 20 µM (MCF-7 (breast carcinoma)): 30.4 ± 0.36%
- inhibition at 20 µM [2]: 29 ± 1.4%

SMILES: Cc1cccc(C(=O)OCC2=CCC3[C@](C)(CO)[C@H](O)CC[C@@]3(C)[C@@H]2/C=C/C2=CCOC2=O)c1 (stereo partly drawn) [Compound 9i, ((1S,5R,6R,8aR)-6-Hydroxy-5-(hydroxymethyl)-5,8a-dimethyl-1-((E)-2-(2-oxo-2,5-dihydrofuran-3-yl)vinyl)-1,4,4a,5,6,7,8,8a-octahydronaphthalen-2-yl)methyl 3-Methylbenzoate]
- inhibition at 20 µM [1]: 0%
- inhibition at 20 µM (A549 (lung carcinoma); [3]): 21.4 ± 0.42%
- inhibition at 20 µM (MCF-7 (breast carcinoma)): 2.09 ± 0.07%
- inhibition at 20 µM [2]: 0%

SMILES: COc1cc(OC)cc(C(=O)OCC2=CCC3[C@](C)(CO)[C@H](O)CC[C@@]3(C)[C@@H]2/C=C/C2=CCOC2=O)c1 (stereo partly drawn) [Compound 9j, ((1S,5R,6R,8aR)-6-Hydroxy-5-(hydroxymethyl)-5,8a-dimethyl-1-((E)-2-(2-oxo-2,5 dihydrofuran-3-yl)vinyl)-1,4,4a,5,6,7,8,8a-octahydronaphthalen-2-yl)methyl 3,5-Dimethoxybenzoate]
- IC50 [1]: > 20 µM
- inhibition at 20 µM [1]: 23.9 ± 0.49%
- IC50 (A549 (lung carcinoma)): > 20 µM
- inhibition at 20 µM (A549 (lung carcinoma); [3]): 8.7 ± 0.45%
- IC50 (MCF-7 (breast carcinoma)): 16.6 µM
- inhibition at 20 µM (MCF-7 (breast carcinoma)): 51 ± 0.49%
- IC50 [2]: 6.1 µM
- inhibition at 20 µM [2]: 70 ± 0.82%

SMILES: COc1ccc(C(=O)OCC2=CCC3[C@](C)(CO)[C@H](O)CC[C@@]3(C)[C@@H]2/C=C/C2=CCOC2=O)cc1Cl (stereo partly drawn) [Compound 9l, ((1S,5R,6R,8aR)-6-Hydroxy-5-(hydroxymethyl)-5,8a-dimethyl-1-((E)-2-(2-oxo-2,5-dihydrofuran-3-yl)vinyl)-1,4,4a,5,6,7,8,8a-octahydronaphthalen-2-yl)methyl 3-Chloro-4-methoxybenzoate]
- IC50 [1]: > 20 µM
- inhibition at 20 µM [1]: 27.5 ± 0.94%
- IC50 (A549 (lung carcinoma)): > 20 µM
- inhibition at 20 µM (A549 (lung carcinoma); [3]): 3.3 ± 0.63%
- IC50 (MCF-7 (breast carcinoma)): 17.8 µM
- inhibition at 20 µM (MCF-7 (breast carcinoma)): 47 ± 0.24%
- IC50 [2]: 5.7 µM
- inhibition at 20 µM [2]: 71.4 ± 0.56%

SMILES: C[C@]1(CO)C2CC=C(COC(=O)c3ccc(Br)cc3F)[C@@H](/C=C/C3=CCOC3=O)[C@]2(C)CC[C@H]1O (stereo partly drawn) [Compound 9m, ((1S,5R,6R,8aR)-6-Hydroxy-5-(hydroxymethyl)-5,8a-dimethyl-1-((E)-2-(2-oxo-2,5-dihydrofuran-3-yl)vinyl)-1,4,4a,5,6,7,8,8a-octahydronaphthalen-2-yl)methyl 4-Bromo-2-fluorobenzoate]
- IC50 [1]: > 20 µM
- inhibition at 20 µM [1]: 23.1 ± 0.84%
- IC50 (A549 (lung carcinoma)): > 20 µM
- inhibition at 20 µM (A549 (lung carcinoma); [3]): 14.9 ± 0.24%
- IC50 (MCF-7 (breast carcinoma)): > 20 µM
- inhibition at 20 µM (MCF-7 (breast carcinoma)): 8 ± 0.85%
- IC50 [2]: 7.6 µM
- inhibition at 20 µM [2]: 78.9 ± 0.96%

SMILES: C[C@]1(CO)C2CC=C(COC(=O)c3ccccc3C(F)(F)F)[C@@H](/C=C/C3=CCOC3=O)[C@]2(C)CC[C@H]1O (stereo partly drawn) [Compound 9n, ((1S,5R,6R,8aR)-6-Hydroxy-5-(hydroxymethyl)-5,8a-dimethyl-1-((E)-2-(2-oxo-2,5-dihydrofuran-3-yl)vinyl)-1,4,4a,5,6,7,8,8a-octahydronaphthalen-2-yl)methyl 2-(Trifluoromethyl)benzoate]
- IC50 [1]: > 20 µM
- inhibition at 20 µM [1]: 44.9 ± 0.78%
- IC50 (A549 (lung carcinoma)): > 20 µM
- inhibition at 20 µM (A549 (lung carcinoma); [3]): 5.6 ± 0.14%
- IC50 (MCF-7 (breast carcinoma)): > 20 µM
- inhibition at 20 µM (MCF-7 (breast carcinoma)): 18 ± 0.58%
- IC50 [2]: 5.7 µM
- inhibition at 20 µM [2]: 72.2 ± 0.41%

SMILES: C[C@]1(CO)C2CC=C(COC(=O)Cc3ccccc3)[C@@H](/C=C/C3=CCOC3=O)[C@]2(C)CC[C@H]1O (stereo partly drawn) [Compound 9o, ((1S,5R,6R,8aR)-6-Hydroxy-5-(hydroxymethyl)-5,8a-dimethyl-1-((E)-2-(2-oxo-2,5-dihydrofuran-3-yl)vinyl)-1,4,4a,5,6,7,8,8a-octahydronaphthalen-2-yl)methyl 2-Phenylacetate]
- inhibition at 20 µM [1]: 0%
- inhibition at 20 µM (A549 (lung carcinoma); read-out: Cytotoxic Activity (% Growth Inhibition)): 43.4 ± 0.19%
- inhibition at 20 µM (MCF-7 (breast carcinoma)): 29.2 ± 0.29%
- inhibition at 20 µM [2]: 15 ± 0.72%

SMILES: C[C@]1(CO)C2CC=C(COC(=O)Cc3ccc(F)cc3)[C@@H](/C=C/C3=CCOC3=O)[C@]2(C)CC[C@H]1O (stereo partly drawn) [Compound 9p, ((1S,5R,6R,8aR)-6-Hydroxy-5-(hydroxymethyl)-5,8a-dimethyl-1-((E)-2-(2-oxo-2,5-dihydrofuran-3-yl)vinyl)-1,4,4a,5,6,7,8,8a-octahydronaphthalen-2-yl)methyl 2-(4-Fluorophenyl)acetate]
- inhibition at 20 µM [1]: 27.6 ± 0.31%
- inhibition at 20 µM (A549 (lung carcinoma); [3]): 32.6 ± 0.96%
- inhibition at 20 µM (MCF-7 (breast carcinoma)): 12 ± 0.85%
- inhibition at 20 µM [2]: 44 ± 0.89%

SMILES: C[C@]1(CO)C2CC=C(COC(=O)Cc3ccc(Cl)cc3)[C@@H](/C=C/C3=CCOC3=O)[C@]2(C)CC[C@H]1O (stereo partly drawn) [Compound 9q, ((1S,5R,6R,8aR)-6-Hydroxy-5-(hydroxymethyl)-5,8a-dimethyl-1-((E)-2-(2-oxo-2,5-dihydrofuran-3-yl)vinyl)-1,4,4a,5,6,7,8,8a-octahydronaphthalen-2-yl)methyl 2-(4-Chlorophenyl)acetate]
- inhibition at 20 µM [1]: 19.3 ± 0.97%
- inhibition at 20 µM (A549 (lung carcinoma); [3]): 47.2 ± 0.85%
- inhibition at 20 µM (MCF-7 (breast carcinoma)): 28 ± 0.87%
- inhibition at 20 µM [2]: 38 ± 0.96%

SMILES: C[C@]1(CO)C2CC=C(COC(=O)Cc3ccc(I)cc3)[C@@H](/C=C/C3=CCOC3=O)[C@]2(C)CC[C@H]1O (stereo partly drawn) [Compound 9r, ((1S,5R,6R,8aR)-6-Hydroxy-5-(hydroxymethyl)-5,8a-dimethyl-1-((E)-2-(2-oxo-2,5-dihydrofuran-3-yl)vinyl)-1,4,4a,5,6,7,8,8a-octahydronaphthalen-2-yl)methyl 2-(4-Iodophenyl)acetate]
- inhibition at 20 µM [1]: 27.2 ± 0.48%
- inhibition at 20 µM (A549 (lung carcinoma); [3]): 2.4 ± 0.19%
- inhibition at 20 µM (MCF-7 (breast carcinoma)): 12 ± 0.96%
- inhibition at 20 µM [2]: 10.6 ± 0.22%

SMILES: Cc1ccc(CC(=O)OCC2=CCC3[C@](C)(CO)[C@H](O)CC[C@@]3(C)[C@@H]2/C=C/C2=CCOC2=O)cc1 (stereo partly drawn) [Compound 9t, ((1S,5R,6R,8aR)-6-Hydroxy-5-(hydroxymethyl)-5,8a-dimethyl-1-((E)-2-(2-oxo-2,5-dihydrofuran-3-yl)vinyl)-1,4,4a,5,6,7,8,8a-octahydronaphthalen-2-yl)methyl 2-(p-Tolyl)acetate]
- inhibition at 20 µM [1]: 13.9 ± 0.64%
- inhibition at 20 µM (A549 (lung carcinoma); [3]): 49.7 ± 0.92%
- inhibition at 20 µM (MCF-7 (breast carcinoma)): 5.2 ± 0.5%
- inhibition at 20 µM [2]: 52 ± 0.85%

SMILES: COc1cc(CC(=O)OCC2=CCC3[C@](C)(CO)[C@H](O)CC[C@@]3(C)[C@@H]2/C=C/C2=CCOC2=O)cc(OC)c1OC (stereo partly drawn) [Compound 9u, ((1S,5R,6R,8aR)-6-Hydroxy-5-(hydroxymethyl)-5,8a-dimethyl-1-((E)-2-(2-oxo-2,5-dihydrofuran-3-yl)vinyl)-1,4,4a,5,6,7,8,8a-octahydronaphthalen-2-yl)methyl 2-(3,4,5-Trimethoxyphenyl)acetate]
- inhibition at 20 µM [1]: 35.9 ± 0.87%
- inhibition at 20 µM (A549 (lung carcinoma); [3]): 32.6 ± 0.38%
- inhibition at 20 µM (MCF-7 (breast carcinoma)): 69 ± 0.58%
- inhibition at 20 µM [2]: 48.7 ± 0.96%

Source: publication PMC9933479 (ACS Omega, 2023)
